The text below walks through data of ChEMBL document CHEMBL4368887, “Synthesis and X-ray study of dispiro 8-nitroquinolone analogues and their cytotoxic properties against human cervical cancer HeLa cells” (Medchemcomm, 2019).

The source made the active and inactive calls. The rule behind the calls is not given here.

Data set [1] concerns HeLa. The experiment in a line: Cytotoxicity against human HeLa cells after 72 hrs by MTT assay. It counts as functional, cell-based. In short, it runs like this: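 HeLa cells in DMEM with 4 mM L-glutamine, penicillin, streptomycin and 10% FBS. Seeded at 4000 cells/well, settled 24 h, then given serially diluted compound for 72 h at 37°C in 5% CO2. MTT in IMDM for 4 h, acidified ethanol lysis 15 min, A570 with 690 nm background. IC50 is 50% absorbance of untreated wells; three experiments in triplicate.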
On the technique in general: Tetrazolium dyes change colour on reduction, which living cells bring about.

For data set [2], the system named is HeLa. The data set can be described thus: Induction of morphological changes in human HeLa cells assessed as cell shrinkage at IC50 after 24 hrs by phase contrast microscopic analysis. It counts as functional, cell-based. In short, it runs like this:
(§1)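 HeLa cells in DMEM with 10% FBS at 37°C, 5% CO2. […] Morphology compared with untreated cells under phase contrast microscope.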

Data set [3] has as its system HeLa. The data set can be described thus: Induction of morphological changes in human HeLa cells assessed as rounded cells at IC50 after 24 hrs by phase contrast microscopic analysis. The data set is classed as functional, cell-based. The gist of the method: as §1
The nature of data set [4]: Induction of hemolysis in human erythrocytes at IC50 by standard optical density assay relative to control. It counts as cell-based, Erythrocyte. The note with it: read-out: Activity. In short, it runs like this:
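Donor blood diluted in saline; RBCs spun down at 3000 rpm for 10 min and washed three times. Mixed with compound at a range of concentrations and incubated at 37°C in 5% CO2. Spun at 3000 rpm for 5 min, supernatant OD read at 570 nm. Hemolysis % calculated against saline (0%) and distilled water (100%) controls.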

The subject of data set [5] is HeLa. The data set can be described thus: Induction of ROS generation in human HeLa cells at IC50 after 3 hrs by DCFH-DA dye-based flow cytometric analysis. The data set is classed as functional, cell-based. The gist of the method: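 Harvested, washed twice in PBS, then 5 µM DCFH-DA (final) in DMEM for 10 min at 37°C. Flow cytometry at ex 485 / em 530 nm on 20000 cells per sample. Output is % of cells with DCF green fluorescence.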
On the technique in general: A flow cytometer gives signals particle by particle.

The test system of data set [6] is HeLa. The experiment in a line: Induction of apoptosis in human HeLa cells assessed as cytoplasmic shrinkage at IC50 by DAPI staining-based fluorescence microscopic analysis. The data set is classed as functional, cell-based. The gist of the method: (§2)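 Cells at 1×10^5 per coverslip exposed at IC50 concentration. Fixed in methanol:acetic acid 3:1 v/v, stained with DAPI 5 µg/mL for 20 min. Nuclear morphology viewed by fluorescence microscopy with a […].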

The test system of data set [7] is HeLa. The data set can be described thus: Induction of apoptosis in human HeLa cells assessed as apoptotic body formation at IC50 by DAPI staining-based fluorescence microscopic analysis. The data set is classed as functional, cell-based. The gist of the method:
as §2

Data set [8] relates to HeLa. The data set can be described thus: Induction of apoptosis in human HeLa cells assessed as chromatin condensation at IC50 by DAPI staining-based fluorescence microscopic analysis. The data set is classed as functional, cell-based. In short, it runs like this:
as §2

Data set [9] concerns HeLa. The experiment in a line: Induction of morphological changes in human HeLa cells assessed as disintegrated membrane at IC50 after 24 hrs by phase contrast microscopic analysis. It counts as functional, cell-based. In short, it runs like this:
as §1

Data set [10] relates to HeLa. The experiment in a line: Induction of morphological changes in human HeLa cells assessed as swollen cells at IC50 after 24 hrs by phase contrast microscopic analysis. The data set is classed as functional, cell-based. The gist of the method: as §1
Data set [11] concerns HeLa. The experiment in a line: Induction of apoptosis in human HeLa cells assessed as nuclear shrinkage at IC50 by DAPI staining-based fluorescence microscopic analysis. The data set is classed as functional, cell-based. In short, it runs like this: as §2
The subject of data set [12] is HeLa. The experiment in a line: Induction of morphological changes in human HeLa cells assessed as detached cells at IC50 after 24 hrs by phase contrast microscopic analysis. The data set is classed as functional, cell-based. In short, it runs like this: as §1
Data set [13] deals with HeLa. The data set can be described thus: Induction of apoptosis in human HeLa cells assessed as increase in caspase3 levels at IC50 after 24 hrs by Western blot analysis. The data set is classed as functional, cell-based. In short, it runs like this: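 Extracts of treated cells quantified by Bradford assay. 50 μg protein run on 12% SDS-PAGE and transferred to nitrocellulose. Blocked in 5% skim milk in PBS for 1 h at room temperature, primary antibody overnight, goat anti-mouse 1:2000. Three independent experiments in triplicate.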
(In western blotting, separated proteins are transferred to a membrane and probed.)

In data set [14] the test system is HeLa. The experiment in a line: Induction of apoptosis in human HeLa cells assessed as late apoptotic cells level at IC50 after 48 hrs by Annexin V-FITC/propidium iodide staining based flow cytometric analysis (reference value: %). The data set is classed as functional.
Data set [15] concerns HeLa. The data set can be described thus: Induction of apoptosis in human HeLa cells assessed as viable cells level at IC50 after 48 hrs by Annexin V-FITC/propidium iodide staining based flow cytometric analysis (reference value: 77.09%). The data set is classed as functional.
The subject of data set [16] is HeLa. The experiment in a line: Induction of apoptosis in human HeLa cells assessed as necrotic cells level at IC50 after 48 hrs by Annexin V-FITC/propidium iodide staining based flow cytometric analysis (reference value: %). The data set is classed as functional.
The test system of data set [17] is HeLa. The experiment in a line: Induction of apoptosis in human HeLa cells at IC50 after 48 hrs by Annexin V-FITC/propidium iodide staining based flow cytometric analysis (reference value: 100%). The data set is classed as functional.
The subject of data set [18] is HeLa. The data set can be described thus: Induction of apoptosis in human HeLa cells assessed as early apoptotic cells level at IC50 after 48 hrs by Annexin V-FITC/propidium iodide staining based flow cytometric analysis (reference value: 0%). The data set is classed as functional.

Broadly, the IC50 is the point on the concentration scale where inhibition reaches its midpoint. Lower therefore signals inhibition by little substance. In the case of `O=C1c2cccc([N+](=O)[O-])c2NC[C@@]12[C@H](c1ccc(Cl)cc1)[C@@H](c1ccccc1)N[C@]21C(=O)Nc2ccc(F)cc21`, in the data set with HeLa [1], the Activity result was “Dose-dependent effect” and the IC50 is 25 µM.

Consider `O=C1c2cccc([N+](=O)[O-])c2NC[C@@]12[C@H](c1ccc(Br)cc1)[C@@H](c1ccccc1)N[C@]21C(=O)Nc2ccc(Cl)cc21`, for which the outcome with HeLa [2], in the data set with HeLa [3], in the data set on HeLa [5], with HeLa [6], with HeLa [7] and in the data set on HeLa [8] was Active. Also, the outcome in the data set on HeLa [9], with HeLa [10], in the data set with HeLa [11] and with HeLa [12] was Active. Moreover, the Activity result with HeLa [1] is “Dose-dependent effect”. This molecule displayed an IC50 in the data set on HeLa [1] of 21 µM. Besides, the hemolysis in data set [4] is below 7%.

As to `O=C1c2cccc([N+](=O)[O-])c2NC[C@@]12[C@H](c1ccc(Br)cc1)[C@@H](c1ccccc1)N[C@]21C(=O)Nc2ccc(Br)cc21`, in the data set with HeLa [1], the Activity result was “Dose-dependent effect” and the IC50 came to 25 µM.

Take `COc1ccc([C@@H]2[C@@H](c3ccccc3)N[C@]3(C(=O)Nc4ccc(Br)cc43)[C@]23CNc2c(cccc2[N+](=O)[O-])C3=O)cc1`: the outcome with HeLa [2], with HeLa [3], with HeLa [5], with HeLa [6], in the data set with HeLa [7] and in the data set on HeLa [8] was Active. In addition, the result in the data set on HeLa [9], in the data set with HeLa [10], in the data set on HeLa [11] and in the data set on HeLa [12] was Active. In addition, in the data set with HeLa [1], the Activity entry is “Dose-dependent effect”. In the data set on HeLa [1], this molecule registered an IC50 of 19 µM. Also, the hemolysis in data set [4] is below 7%.

Regarding `COc1ccc([C@@H]2[C@@H](c3ccccc3)N[C@]3(C(=O)Nc4ccc(Cl)cc43)[C@]23CNc2c(cccc2[N+](=O)[O-])C3=O)cc1`, the outcome in the data set with HeLa [2], in the data set with HeLa [3], in the data set on HeLa [5], in the data set with HeLa [6], in the data set with HeLa [13] and in the data set on HeLa [7] was Active. Also, the result in the data set on HeLa [8], in the data set on HeLa [9], in the data set on HeLa [10], in the data set with HeLa [11] and with HeLa [12] was Active. Also, the Activity entry was “Dose-dependent effect” in the data set on HeLa [1]; 1.42% with HeLa [14]; 2.44% in the data set on HeLa [15]; 0% with HeLa [16]; 95.68% in the data set with HeLa [17]; 85.33% in the data set on HeLa [18]. In the data set on HeLa [1], the IC50 worked out at 16 µM. Further, the hemolysis in data set [4] is below 7%.

Take `COc1ccc([C@@H]2[C@@H](c3ccccc3)N[C@]3(C(=O)Nc4ccc(F)cc43)[C@]23CNc2c(cccc2[N+](=O)[O-])C3=O)cc1`: in the data set on HeLa [1], the Activity entry is “Dose-dependent effect” and half-maximal inhibition (IC50) was put at 24 µM.

As for `O=C1c2cccc([N+](=O)[O-])c2NC[C@@]12[C@H](c1ccc(Cl)cc1)[C@@H](c1ccccc1)N[C@]21C(=O)Nc2ccc(Br)cc21`, the outcome in the data set with HeLa [2], with HeLa [3], with HeLa [5], in the data set on HeLa [6], in the data set with HeLa [7] and in the data set on HeLa [8] was Active. The outcome in the data set with HeLa [9], with HeLa [10], in the data set with HeLa [11] and in the data set with HeLa [12] was Active. Moreover, the Activity entry in the data set on HeLa [1] was “Dose-dependent effect”. Further, half-maximal inhibition with HeLa [1] (IC50) was put at 23 µM. The hemolysis in [4] was below 7%.

For the molecule `O=C1c2cccc([N+](=O)[O-])c2NC[C@@]12[C@H](c1ccc(F)cc1)[C@@H](c1ccccc1)N[C@]21C(=O)Nc2ccc(F)cc21`, in the data set on HeLa [1], the Activity result is “Dose-dependent effect” and the midpoint of inhibition, the IC50, lay at 20 µM.

In the case of `COc1cccc2c1C(=O)c1c(O)c3c(c(O)c1C2=O)C[C@@](O)(C(=O)CO)C[C@@H]3O[C@H]1C[C@H](N)[C@H](O)[C@H](C)O1` [DOXORUBICIN], in the data set on HeLa [1], the Activity result is “Dose-dependent effect” and the IC50 came to 14 µM.

For the molecule `O=C1c2cccc([N+](=O)[O-])c2NC[C@@]12[C@H](c1ccc(F)cc1)[C@@H](c1ccccc1)N[C@]21C(=O)Nc2ccc(Br)cc21`, in the data set with HeLa [1], the Activity result is “Dose-dependent effect” and it took 26 µM to reach half-maximal inhibition (IC50).

For `O=C1c2cccc([N+](=O)[O-])c2NC[C@@]12[C@H](c1ccc(F)cc1)[C@@H](c1ccccc1)N[C@]21C(=O)Nc2ccc(Cl)cc21`, in the data set on HeLa [1], the Activity entry was “Dose-dependent effect” and half-maximal inhibition (IC50) was put at 27 µM.

With `O=C1c2cccc([N+](=O)[O-])c2NC[C@@]12[C@H](c1ccc(Cl)cc1)[C@@H](c1ccccc1)N[C@]21C(=O)Nc2ccc(Cl)cc21`, the outcome in the data set on HeLa [2], in the data set on HeLa [3], with HeLa [5], in the data set on HeLa [6], in the data set with HeLa [7] and in the data set with HeLa [8] was Active. For the same molecule, the outcome with HeLa [9], in the data set with HeLa [10], in the data set on HeLa [11] and with HeLa [12] was Active. The Activity entry with HeLa [1] is “Dose-dependent effect”. Besides, the IC50 in the data set with HeLa [1] was found to be 18 µM. Besides, the hemolysis in data set [4] was below 7%.

As to `O=C1c2cccc([N+](=O)[O-])c2NC[C@@]12[C@H](c1ccc(Br)cc1)[C@@H](c1ccccc1)N[C@]21C(=O)Nc2ccc(F)cc21`, in the data set with HeLa [1], the Activity entry was “Dose-dependent effect” and 26 µM corresponded to half-maximal inhibition (IC50).
